Source: PubChem (several laboratories)
APJ agonist: activates the human apelin receptor APJ | P35414 | CHO-K1 APJ PathHunter beta-arrestin, luminescence; 0% DMSO wells, 100% apelin | activation, % at 20 µM | 330,000 compounds, 0.11% hits | AID 2520;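 active means activation more than six SD over the plate average, tested at 20 µM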;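 further: 0% = DMSO alone and 100% = apelin-13 at 10 nM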
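Assay system: CHO-K1 cells stably expressing ProLink-tagged human APJ and arrestin–beta-gal acceptor. Compound dosing: 20 µM single point, 1% DMSO. Times: 16-18 h seeding, 90 min dark compound exposure, 60 min detection. Detection: beta-gal luminescence. Evaluation: APJ–arrestin association signal. Controls: negative DMSO alone, positive Apelin-13 at 10 nM.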
FXN GAA850 act: activators of GAA850 frataxin (FXN) promoter. HEK293 lucGAA850 FXN promoter luciferase reporter, 24 h; percent of 10 µM SAHA response. activation, % at 6 µM. 360,000 compounds, 0.56% hits. AID 540364;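 active means activation above the average of all compounds screened plus 3 SD, cutoff fixed separately per campaign, cut at about 7.5% in these data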;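 further: 0% = DMSO wells and 100% = 10 µM SAHA wells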
EBI2 antag: EBI2 (human) antagonism. inhibition, % at 5 µM. AID 651636. EBI2 beta-arrestin recruitment, luminescence, 7a,25-OHC stimulated. 360,000 compounds, 0.81% hits; in the data active means inhibition above about 38%;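 further: enzyme fragment complementation signal reports receptor beta-arrestin coupling in cells; 0% = agonist plus DMSO wells and 100% = wells without agonist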
CCR6 antagonist: antagonists of human CCR6 receptor; P51684; CHO-K1 CCR6 PathHunter beta-arrestin, luminescence, CCL20-stimulated; inhibition, % at 20 µM; 340,000 compounds, 0.49% hits;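 active means compounds whose inhibition of the agonist-driven luminescence signal at 20 µM reaches about 50%, limit read from the data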;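 further: cells stimulated with CCL20 at 14 nM final; plate controls were DMSO with CCL20 for no effect and DMSO without agonist for full effect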
Target sequence (P51684 whole entry, looked up): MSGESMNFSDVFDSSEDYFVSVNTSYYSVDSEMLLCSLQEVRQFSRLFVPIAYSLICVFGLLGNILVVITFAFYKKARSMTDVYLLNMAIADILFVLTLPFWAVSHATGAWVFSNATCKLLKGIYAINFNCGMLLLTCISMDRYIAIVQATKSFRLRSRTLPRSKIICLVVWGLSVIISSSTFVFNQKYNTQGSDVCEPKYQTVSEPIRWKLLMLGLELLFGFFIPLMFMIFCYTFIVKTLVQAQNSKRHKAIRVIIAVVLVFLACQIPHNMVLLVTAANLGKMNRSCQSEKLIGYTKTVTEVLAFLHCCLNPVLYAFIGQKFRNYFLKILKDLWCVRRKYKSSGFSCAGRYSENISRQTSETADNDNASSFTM
CXCR6 block: blocks human CXCR6 beta-arrestin recruitment | O00574 | CHO-K1 PathHunter CXCR6 beta-arrestin, luminescence | inhibition, % at 20 µM | 360,000 compounds, 0.36% hits | AID 602244; in the data active means inhibition above about 34%, passing the limit was not always enough;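 further: antagonist mode with CXCL16 agonist at 10 nM final; 0% = 10 nM CXCL16 with DMSO and 100% = unstimulated wells without agonist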
Target sequence (O00574 whole entry, looked up): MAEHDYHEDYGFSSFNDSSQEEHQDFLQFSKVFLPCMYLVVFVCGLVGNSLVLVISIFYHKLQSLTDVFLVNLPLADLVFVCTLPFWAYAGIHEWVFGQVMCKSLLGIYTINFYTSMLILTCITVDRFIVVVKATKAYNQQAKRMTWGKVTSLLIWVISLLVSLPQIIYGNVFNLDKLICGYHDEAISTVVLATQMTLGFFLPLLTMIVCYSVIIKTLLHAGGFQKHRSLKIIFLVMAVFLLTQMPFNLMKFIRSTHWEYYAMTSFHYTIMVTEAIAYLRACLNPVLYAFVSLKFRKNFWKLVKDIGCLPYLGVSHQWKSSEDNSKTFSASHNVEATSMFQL
APJ antag: APJ receptor antagonism; P35414; CHO-K1 APJ beta-arrestin complementation, luminescence; inhibition, % at 20 µM; 330,000 compounds, 0.32% hits; AID 2521;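 active means inhibition above about 40% at 20 µM, limit read from the data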;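 further: cells challenged with 10 nM apelin-13 agonist together with compound; plate controls were apelin-13 plus DMSO wells for no effect and DMSO wells lacking apelin-13 for full effect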
APJ antag conf: APJ receptor antagonism confirmation; shares compounds with APJ antag; APJ beta-arrestin recruitment, luminescence, antagonist mode; inhibition, % at 20 µM; 950 compounds, 66% hits; AID 2766; in the data active means inhibition above about 50%
* hit, by the source's call. This is a sample that favours compounds with a hit; in the whole collection about 2% have one here.

What do the screens show for `Cc1nnsc1C(=O)NNc1ccc(C(C)(C)C)cc1`?
APJ agonist: -15.4; FXN GAA850 act: 2.0; EBI2 antag: 16.4; CCR6 antagonist: 10.4; CXCR6 block: -4.3; APJ antag: 59.1*; APJ antag conf: 146.4*

What do the screens show for `C/C=C/c1ccc(OCCCCOc2ccccc2C(C)=O)c(OC)c1`?
APJ agonist: -2.9; FXN GAA850 act: -0.3; EBI2 antag: 0.4; CCR6 antagonist: 15.6; CXCR6 block: -10.8; APJ antag: -5.2

How did Cc1ccc(/C=C2/NC(=O)N(Cc3ccccc3)C2=O)o1 do in these assays?
APJ agonist: -8.9; FXN GAA850 act: 2.2; EBI2 antag: -1.6; CCR6 antagonist: 13.0; CXCR6 block: 8.0; APJ antag: 61.3*; APJ antag conf: 37.2

Results for COc1ccc(-c2csc(C(NC(C)=O)c3ccccc3)n2)cn1 (centres undefined) ?
FXN GAA850 act: 1.3; EBI2 antag: -1.2; CXCR6 block: 1.3

What do the screens show for `CC(=O)NC(C)c1cc(Cl)c2cccnc2c1O` (centres undefined)?
APJ agonist: -1.7; FXN GAA850 act: -3.5; EBI2 antag: -1.9; CCR6 antagonist: 17.2; CXCR6 block: -7.2; APJ antag: -9.4

Results for Oc1ccc(N=Nc2ccccc2C(F)(F)F)c2cccnc12 ?
APJ agonist: -11.2; FXN GAA850 act: 0.9; EBI2 antag: 14.7; CCR6 antagonist: 57.8*; CXCR6 block: 21.8; APJ antag: 48.5*; APJ antag conf: 103.3*

How did C[C@@H]1CN([C@@H](C)CO)C(=O)CCCn2nncc2CO[C@H]1CN(C)S(=O)(=O)c1ccc(-n2cccn2)cc1 do in these assays?
FXN GAA850 act: -1.8; EBI2 antag: -5.8; CXCR6 block: -2.6

How did CCOC(=O)C1CCCN(C(=O)C2(c3ccc(Cl)cc3)CCCC2)CC1 (centres undefined) do in these assays?
FXN GAA850 act: -0.4; EBI2 antag: 8.7; CXCR6 block: 2.8

How did C=C1C(=O)O[C@H]2C[C@]3(C)C([C@@H](OC(=O)/C(C)=C/C)[C@H]12)[C@](C)(O)CC[C@H]3O (some centres undefined) do in these assays?
APJ agonist: -4.5; FXN GAA850 act: 1.3; EBI2 antag: 3.3; CCR6 antagonist: 10.2; CXCR6 block: -2.4; APJ antag: -11.0

How did COc1ccc(C(=O)CNc2ccccc2CO)cc1 do in these assays?
APJ agonist: -7.8; FXN GAA850 act: 1.9; EBI2 antag: 4.4; CCR6 antagonist: 91.5*; CXCR6 block: 17.7; APJ antag: 40.1*; APJ antag conf: 148.5*

Results for COc1ccc(-c2csc(NC(=S)NC(=O)c3cc4ccccc4o3)n2)cc1Br ?
APJ agonist: -3.4; FXN GAA850 act: 0.7; EBI2 antag: -2.8; CCR6 antagonist: 40.9; CXCR6 block: 5.4; APJ antag: 45.1*; APJ antag conf: 8.8

How did O=C1C=C(c2ccccc2)C(=O)N1Nc1ccccc1 do in these assays?
APJ agonist: 11.2; FXN GAA850 act: 4.2; EBI2 antag: 3.0; CXCR6 block: 31.1; APJ antag: 7.7

How did Cc1ccc(S(=O)(=O)Nc2nc3ccccc3nc2N2CCOCC2)cc1 do in these assays?
APJ agonist: 0.5; FXN GAA850 act: 0.3; EBI2 antag: 4.0; CCR6 antagonist: 3.4; CXCR6 block: -3.3; APJ antag: 5.5

Results for CC(=O)NC(c1cccc(F)c1)c1nc(-c2cc(F)cc(Cl)c2)cs1 (centres undefined) ?
FXN GAA850 act: 2.7; EBI2 antag: 7.5; CXCR6 block: -3.5

What do the screens show for `CCNC(=O)N(C)C[C@H]1N[C@@](CC)(C(=O)OC)[C@H]2C(=O)N(Cc3ccccc3)C(=O)[C@@H]12`?
APJ agonist: -4.3; FXN GAA850 act: -0.1; EBI2 antag: -9.4; CCR6 antagonist: 12.2; CXCR6 block: 5.5; APJ antag: 3.9

What do the screens show for `CN(C(=O)c1cccc(NC(=O)Cc2ccc(NC(=O)C3CCN(C(=O)C4CCCCC4)CC3)cc2)c1)C1CC1`?
FXN GAA850 act: -1.2; EBI2 antag: -7.0; CCR6 antagonist: 5.3; CXCR6 block: 3.1

What do the screens show for `O=C(COC(=O)c1cnccn1)c1cccc([N+](=O)[O-])c1`?
APJ agonist: -13.4; FXN GAA850 act: 0.6; EBI2 antag: 3.0; CCR6 antagonist: 52.8*; CXCR6 block: 32.5; APJ antag: 41.9*; APJ antag conf: 79.4*

What do the screens show for `O=C(CCC(=O)OCC(=O)c1cccc([N+](=O)[O-])c1)Nc1ccccc1Cl`?
APJ agonist: -13.1; FXN GAA850 act: -2.4; EBI2 antag: 11.7; CCR6 antagonist: 61.5*; CXCR6 block: 29.8; APJ antag: 68.3*; APJ antag conf: 111.7*

Results for Cc1cc(C)n(-c2nc(SCCN(C)C)c3c4c(sc3n2)CCCC4)n1 ?
APJ agonist: -10.9; FXN GAA850 act: 4.1; EBI2 antag: -7.6; CCR6 antagonist: 19.1; CXCR6 block: 1.8; APJ antag: 49.2*; APJ antag conf: 37.5

How did CC1=Nc2ccccc2/C1=C/c1sc(=N)n(-c2nccs2)c1O do in these assays?
APJ agonist: -10.7; FXN GAA850 act: 0.5; EBI2 antag: 8.9; CCR6 antagonist: 48.9; CXCR6 block: 17.5; APJ antag: 46.3*; APJ antag conf: 52.8*

How did CNC(=O)c1nnsc1S(=O)(=O)c1ccc(Cl)cc1 do in these assays?
APJ agonist: -2.5; FXN GAA850 act: -15.4; EBI2 antag: -6.2; CCR6 antagonist: 77.1*; CXCR6 block: 63.5*; APJ antag: 46.6*; APJ antag conf: 70.5*

What do the screens show for `CC(C)(C)C(=O)N1CCN(c2ccc(NC(=O)c3ccc([N+](=O)[O-])o3)cc2)CC1`?
APJ agonist: -0.2; FXN GAA850 act: 5.3; EBI2 antag: -3.5; CCR6 antagonist: -25.2; CXCR6 block: -9.4; APJ antag: -53.6

How did O=C(OCC(=O)c1ccc(Cl)cc1Cl)c1ccc2c(c1)C(=O)N(c1cccc3ncccc13)C2=O do in these assays?
APJ agonist: -9.0; FXN GAA850 act: -1.8; EBI2 antag: 35.8; CCR6 antagonist: 44.1; CXCR6 block: 8.5; APJ antag: 55.5*; APJ antag conf: 72.8*

Results for COc1cccc(N2CC(C)Cn3c2nc2c3c(=O)[nH]c(=O)n2C)c1 (centres undefined) ?
APJ agonist: -5.6; FXN GAA850 act: -0.3; EBI2 antag: 16.7; CCR6 antagonist: 41.4; CXCR6 block: 44.2*; APJ antag: 45.7*; APJ antag conf: 79.3*

What do the screens show for `CCCCN(C(C)=O)c1c(CC)nc2ccc(C(=O)NCCCN(C)C)cn12`?
FXN GAA850 act: -0.8; EBI2 antag: -1.8; CXCR6 block: 2.7

What do the screens show for `CC(C)NS(=O)(=O)c1ccc(OCC(=O)N(C)Cc2ccccc2)cc1`?
APJ agonist: -4.5; FXN GAA850 act: -0.1; EBI2 antag: 1.5; CCR6 antagonist: 7.5; CXCR6 block: 4.4; APJ antag: -22.2

What do the screens show for `COc1ccc(C(=O)Nc2ccc(Cl)c(S(=O)(=O)Nc3ccccc3OC)c2)cc1`?
APJ agonist: 0.3; FXN GAA850 act: -4.8; EBI2 antag: 1.5; CCR6 antagonist: 20.8; CXCR6 block: 0.0; APJ antag: 40.7*; APJ antag conf: 23.1
